Results published in the RNAGym collection of RNA variant scans (doi:10.1126/science.aae0568).
Variants at the floor of the assay were thinned out.

B1: tRNA (parent)
chain: GUUCCGUUGGCGUAAUGGUAACGCGUCUCCCUCCUAAGGAGAAGACUGCGGGUUCGAGUCCCGUACGGAACG

Variants of: B1
Assay: yeast fitness relative to wild type (ratio to wild type); higher = fitter; tRNA-Arg(CCU), competitive growth, 37 C, YPD
Outline: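 Changes in genotype frequencies gave Darwinian fitness relative to wild type. Frequencies were read by 100-nucleotide paired-end sequencing of gene amplicons before and after pooled Saccharomyces cerevisiae strains, carrying tRNA-Arg(CCU) gene variants at the native locus, were competed in YPD at 37°C for 24 hours in six replicates. A genotype was kept only with ≥ 100 starting reads, and estimates < 0.5 were set to 0.5.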

Variant | yeast fitness
C4G A15U G18C G23C C24G G56C | ≤ 0.5
C4G A14U | 0.78
C4G A14G | 0.78
C4G A14C | 0.568
C4A G17A C62U | 0.556
C4A G17A G41A G67A | ≤ 0.5
C4G A21C C27A U28G | 0.614
C4G A37C | 0.773
C4A U26A C34G G38A G68C | ≤ 0.5
C4A G17A A42U C55G | ≤ 0.5
C4A U53C G68C | 0.553
C4A G12C A37G G38A | ≤ 0.5
C4A U53C U64A | ≤ 0.5
C4A U59C | 0.944
C4A U59A | 0.664
C4A U7C A45C C61G | ≤ 0.5
C4G A20U C60G C62G | 0.584
C4A G38A C55G | ≤ 0.5
C4A U16C G17A C31U U54A | ≤ 0.5
C4A G39A | 0.914
C4G A42U G68C | ≤ 0.5
C4A U19A G44A U53C A70U | ≤ 0.5
C4A U8C A15C C31U G48C A65C | 0.608
C4A G10C G63C A69U | ≤ 0.5

Variant | yeast fitness
C4A G17A C60G A70G | ≤ 0.5
C4G A21G A43C C46A A57C C62G C66U | ≤ 0.5
C4G A20G A43G | 0.502
C4A G17C G50A G51A | ≤ 0.5
C4A G18A C27A A37C C61A | ≤ 0.5
C4A U19G C31G A45C C46G G56C G63A U64C G67C | ≤ 0.5
C4A G17C A20G C31G A37C | ≤ 0.5
C4A G17C U19C A21U C33G | ≤ 0.5
C4A G17C C49U C62G | ≤ 0.5
C4G A14C G25C U54A C66G | ≤ 0.5
C4A G23A | 0.89
C4A G23C | 0.77
C4G A20U G50A G58C C66U | ≤ 0.5
C4A G18A C27A A37C G56A G68U | ≤ 0.5
C4G A36U C62G | 0.54
C4A G17A G41A C61U G63U G68A | ≤ 0.5
C4A U47C A70C | 0.749
C4G A20U G58C | ≤ 0.5
C4A U47A G48C | 0.559
C4G A40U C62A | 0.638
C4A G10C C11U C27U A45U C60G | ≤ 0.5
C4A G23A C31G A40C | 0.52
C4A U19C U35C | 0.685
C4A U13G A45U U47A U59C | ≤ 0.5

Variant | yeast fitness
C4A G23C G56C U59A A65G | ≤ 0.5
C4A G23A U28A A57G | ≤ 0.5
C4G A14G A37U G38A G63C | ≤ 0.5
C4A G23A C31G A40C G48C C66A | ≤ 0.5
C4A G17C G56A | ≤ 0.5
C4A G17A C27U C33U | ≤ 0.5
C4G A21U A36C C61A | 0.615
C4G A40U A45U G67A | ≤ 0.5
C4A G23A C29U C34G G38C | ≤ 0.5
C4G A14G G68A | 0.59
C4A G23C C31U C34G A43G A45C A57U | ≤ 0.5
C4A G63A A65U | ≤ 0.5
C4A U7A C31U C61G | ≤ 0.5
C4G A20C U26G C33U G44C U59A G67A | ≤ 0.5
C4G A15G C29A C34U C66G | ≤ 0.5
C4G A14U C24G C31G C61G | ≤ 0.5
C4G A14U C31U A40G | ≤ 0.5
C4A U16C G17A A69U | ≤ 0.5
C4G A14G U26C A36G A37C | ≤ 0.5
C4A G18A C29U C66A | ≤ 0.5
C4G A36C | 0.745
C4G A36U | 0.663
C4G A15U G18C G23C C24G G56C A70G | 0.586
C4A U32C A43C | 0.57

Variant | yeast fitness
C4A G17A A21G C24G G67A A70G | ≤ 0.5
C4A U7C U26G A65C | 0.59
C4G A43G | 0.729
C4A G39A G52C C55G | ≤ 0.5
C4A G17C G23C A45C | 0.527
C4A U7G G12C C29A C30U C34U C61U C66A | ≤ 0.5
C4G A21G G50A | 0.718
C4A U32C A40U | 0.517
C4G A15U U54G C55U | 0.51
C4G A15G G23A C34G G67U | ≤ 0.5
C4G A37C G38A G63A | ≤ 0.5
C4A G50A A70G | 0.57
C4G A15C U19A | ≤ 0.5
C4A G17A C30A | ≤ 0.5
C4A U7A U59A | ≤ 0.5
C4A G23C G50A A57G | 0.62
C4G A40U C66U | 0.571
C4G A40C | 0.811
C4G A42U G48A | 0.575
C4A U19G U35C | ≤ 0.5
C4G A40U A42C C66U | 0.52
C4G A14C C31U U35A U47G | ≤ 0.5
C4A U16G G52C U64A | ≤ 0.5
C4G A15U C34G A36C | ≤ 0.5

Variant | yeast fitness
C4G A15C C46A G67A | ≤ 0.5
C4G A14C G48A C49U | ≤ 0.5
C4A U35C U64G | ≤ 0.5
C4G A14C C22U U47C | ≤ 0.5
C4A U13C G23C C34G A40G A45G U53C U64A | ≤ 0.5
C4A G12A A42G | ≤ 0.5
C4A G38C C55G A69C | ≤ 0.5
C4G A14G C24U U32G A43G C66U | ≤ 0.5
C4G A21G C22U U28A U35C | ≤ 0.5
C4G A40U A42C C61G | ≤ 0.5
C4G A14C G50C C62G | ≤ 0.5
C4G A15U C29A G48A A65U | 0.53
C4A G17A C61A | 0.534
C4A G63U | 0.624
C4A G63A | 0.938
C4A U7A C11U C31U U59A | ≤ 0.5
C4G A14C A20C A40G G44C U53C C55A A65U | ≤ 0.5
C4A U26C A65C | ≤ 0.5
C4G A14G G63A | ≤ 0.5
C4A U26G G44C G58A | 0.535
C4A U8G A14U A70U | ≤ 0.5
C4A G51A A70G | 0.58
C4A G23A C30U C31G A40C | ≤ 0.5
C4G A21C C22U | 0.626

Variant | yeast fitness
C4G A40U C46U G67U | 0.602
C4A U7C C27U U53A | ≤ 0.5
C4A U7A | 0.679
C4A U54C U59A | 0.542
C4A G25C C29G G41A C49U A65G C66U | ≤ 0.5
C4A G23C C49U G58A A69C | 0.535
C4G A20U C31G | 0.555
C4G A15C G50C U54C | ≤ 0.5
C4A U28C A42G A65U A69C | ≤ 0.5
C4G A43G G51C | ≤ 0.5
C4A G17A G41A | 0.525
C4G A37U C49A G52A C55U G56A | 0.688
C4A U13G A45U U47A | 0.616
C4A G12A C34G C66U | ≤ 0.5
C4A G44A C49U U54G C66U A70C | 0.503
C4G A21U C66G | ≤ 0.5
C4G A20U C60U A70U | 0.651
C4G A21C C30A G51A | 0.747
C4G A14U C46U C60U A65C | ≤ 0.5
C4G A14C A42G | ≤ 0.5
C4A G52C C62U | ≤ 0.5
C4A U53A G67U | ≤ 0.5
C4G A14G U26C A36G A37C G51C | ≤ 0.5
C4A U28C G56A C61U | ≤ 0.5

Variant | yeast fitness
C4A G18A C22U G44C C46U C49U | ≤ 0.5
C4A U16G C24U G48A | 0.643
C4A U7A A14G G17C A36G C61U | ≤ 0.5
C4A G17C A21U C33G | 0.517
C4A G67A | 0.781
C4A G68U | 0.831
C4A G68A | 0.962
C4G A20U C66U | ≤ 0.5
C4G A20U A57U C62U | ≤ 0.5
C4A U16A C29G C55U C66U | ≤ 0.5
C4A U16A A43C | ≤ 0.5
C4G A21C G23C A36U A57U C60G G68C | ≤ 0.5
C4A G25C U26A C61A | ≤ 0.5
C4A U26G G44C G58A U59C G68C | ≤ 0.5
C4A G17A C22A C31A C33A C49A | 0.525
C4A U32C G58C | 0.588
C4A G17C A20U C22U | ≤ 0.5
C4G A15U A37U | 0.541
C4A G52C A57C G63C | 0.56
C4G A36U U53A G68A A69G | ≤ 0.5
C4A U7C G41A C49A | 0.504
C4A U32C C66U | 0.707
C4G A21C G39C A42U G48C | ≤ 0.5
